# Screening data: PubChem, Broad Institute
# Only some compounds are listed: those with a hit (about 3.6% of all), similar ones and a draw of the others.
# Beta cell apopt: blocks beta cell apoptosis. protection from apoptosis, % (no concentration beside the values). AID 435005. INS-1E cytokine-induced death, ATP luminescence, 48 h; percent of positive-control rescue, neutral wells zero. hit rate 0.8% among 300,000;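 active means Every replicate reaches about 75%, or at least half do and their mean reaches it too, limit read from the data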;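 further: higher means more ATP so stronger rescue from cytokine killing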
# T cruzi inh: T. cruzi replication inhibition; hit rate 1.4% among 300,000; T. cruzi beta-gal in NIH3T3, luminescence, 90 h; inhibition, % (no concentration beside the values);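 active means mean inhibition across valid replicates above about 55%, limit read from the data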;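 further: signal also drops with host cell toxicity which is not excluded here; higher percent means less beta-gal luminescence so fewer parasites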
#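 Incubation – ≥90 h infection period, 3 h prior cell attachment · System – NIH/3T3 fibroblasts plus reporter T. cruzi · Doses – compound pinned at 50 nL/well, DMSO · Read-out basis – percent inhibition of parasite-derived β-gal signal · Signal – luminescent β-galactosidase signal after 60 min lysis · Also added – 5000 T. cruzi trypomastigotes/well · Medium – Low-serum DMEM with 2% FBS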
# CSC inhib: cancer stem cell inhibition. cancer stem cell-like cells viability, luminescence. inhibition, % at 7.5 µM. hit rate 1.1% among 300,000. AID 2717; in the data active means inhibition above about 75%; tested in HMLE shEcad cells
# SKKanGAS inh: blocks kanamycin growth of S. pyogenes SKKanGAS strain | BacTiter-Glo, 6 h | inhibition, % at 7.5 µM | hit rate 1.3% among 300,000;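 active means mean replicate score, as percent of positive control median, at least 50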;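 further: strain carries kanamycin resistance gene driven by streptokinase promoter and grows in 40 µg/ml kanamycin; loss of luminescence reflects streptokinase promoter inhibition or plain growth inhibition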
# PfHsp90 yeast 2: growth inhibition of yeast expressing Plasmodium Hsp90; S. cerevisiae expressing PfHsp90, BacTiter-Glo ATP, 48 h; yeast lacking PDR1 and PDR3 efflux regulators; AID 504621; hit rate 0.32% among 310,000; inhibition, % at 9.4 µM;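 active means every replicate shows inhibition above about 80%, whatever the replicate mean, limit read from the data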
# HIF act: HIF pathway transcriptional activation; U2OS HRE-luciferase reporter, luminescence; normalized: DMSO 0%, desferrioxamine 100%; activation, % at 7.5 µM (by protocol); hit rate 0.32% among 300,000; AID 1910;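 active means mean activation of at least 10% of the iron chelator positive control signal, with at least half of replicates also reaching 10%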
# A number is an active result; i = inactive; ? = inconclusive; nt = not tested or not shown.
SMILES,Beta cell apopt,T cruzi inh,CSC inhib,SKKanGAS inh,PfHsp90 yeast 2,HIF act
On1ccccc1=S,i,nt,i,nt,107,nt
COc1cc(/C=C2\C(=O)N(c3ccc(NC(C)=O)cc3)N=C2c2ccccc2)ccc1O,i,i,i,nt,i,i
O=C(CC1C(=O)NCCN1Cc1ccccc1C(F)(F)F)NC1CCCCCC1 (stereo not drawn),i,i,i,i,i,i
CCOc1ccc2nc3cc(NCc4ccc(OC)cc4)ccc3c(N)c2c1,i,i,120.8,i,i,i
Cc1cccc(/C=C2/Sc3ccc(C(=O)N4CCOCC4)cc3NC2=O)c1,i,i,i,i,i,i
COc1ccc2c(c1)Cc1sc(NC(=O)c3cccs3)nc1-2,i,54.7,i,i,nt,i
c1ccc(-c2onc(-c3ccco3)c2-c2ccc3[nH]ccc3c2)cc1,i,i,119.8,?,i,i
CCOC(=O)N1CCC(N2CCCC(C(=O)c3cc(F)ccc3OC)C2)CC1 (stereo not drawn),i,59,i,i,i,i
O=C(CN1CC[n+]2c(-c3cccs3)csc21)c1ccc(-c2ccccc2)cc1,111,i,i,i,i,i
O=c1cc2oc3cc(O)c(O)cc3c(-c3ccccc3O)c-2cc1O,nt,nt,nt,nt,i,nt
COc1ccc(NC(=O)c2cc3ccc(O)cc3o/c2=N\O)cc1,nt,i,75,i,i,i
O=C(NCc1ccccc1)C(=O)NCC1OCCN1S(=O)(=O)c1ccc([N+](=O)[O-])cc1 (stereo not drawn),i,60,i,i,nt,i
CCCn1c(=O)c(C(=O)NCCc2ccccc2)c(O)c2ccccc21,i,i,i,i,i,i
Cc1cc(Cc2ccc([N+](=O)[O-])cc2)c(C)cn1,i,i,i,i,i,i
NC1=NC[C@H](CC2CCCCC2)N1CCc1cc(C(F)(F)F)cc(C(F)(F)F)c1,i,i,102,i,i,i
COC(=O)c1cc(OC)c(OC)cc1NC(=S)NC(=O)c1ccco1,i,i,i,i,i,i
C[C@H]1CN([C@@H](C)CO)C(=O)c2cc(NC(=O)NC3CCCCC3)ccc2O[C@H]1CN(C)C(=O)Nc1ccc(C(F)(F)F)cc1,i,nt,nt,nt,i,nt
O=[N+]([O-])c1cccc(-c2cn3nc(-c4ccccc4)c(-c4ccccc4)nc3n2)c1,98,i,i,i,i,i
CCN(CC)S(=O)(=O)c1ccc(N/N=C/c2cc(OC)c(OC)cc2OC)nc1,i,i,i,i,i,i
CCCCCCc1cc2cc(C(=O)Nc3cccc(OC)c3)c(=O)oc2cc1O,99,i,nt,i,i,i
Cc1ccc(C(=O)NC(=S)Nc2ccc(-c3ccc(CO)o3)cc2)cc1,i,i,i,61,i,i
O=C(CCC1CCCN(Cc2ccncc2)C1)NCc1ccc(F)c(F)c1 (stereo not drawn),nt,56,i,i,i,i
CC(=O)N1CCN(c2ncnc3sc(-c4ccccc4)cc23)CC1,i,i,i,i,i,i
CC(C)(C)c1ccc(S(=O)(=O)N2CCc3nc4ccccc4c(C(=O)O)c3C2)cc1,i,i,i,i,i,i
C=CCOc1ccc(CN(C)C(=O)c2ccc(CNS(=O)(=O)c3ccc(C)c(C)c3)cc2)cc1,i,nt,nt,nt,i,nt
SMILES,Beta cell apopt,T cruzi inh,CSC inhib,SKKanGAS inh,PfHsp90 yeast 2,HIF act
Cc1ccc(NC(=O)CSc2nc3ccccc3c(=O)n2CCCN2CCCCC2)cc1Cl,i,56.5,i,i,nt,i
Fc1ccccc1Nc1nc(-c2ccncc2)nc2ccccc12,i,55,i,i,i,i
O=C(c1ccc(-c2ccccc2)c(F)c1)C1CCCN(C(=O)c2cncs2)C1 (stereo not drawn),i,i,i,i,88.8,i
Cc1ccc(S(=O)(=O)N2CCC(C(=O)N3CCCC3C(=O)N[C@@H](CC(C)C)C(=O)NCC(N)=O)CC2)cc1 (stereo partly drawn),i,i,i,i,i,i
CC(C)(C)OC(=O)NN1CC(=O)N2Cc3ccccc3C[C@@H]2C1=O,i,i,i,i,i,i
Cc1ccc2nc(N(CCCN(C)C)C(=O)c3ccc(S(=O)(=O)N4CCCCCC4)cc3)sc2c1,i,60,i,?,i,i
Cc1ccnc(N2C(=O)c3cccc4c([N+](=O)[O-])ccc(c34)C2=O)c1,i,64,121,i,i,i
COc1ccc(-c2nn(-c3ccccc3)cc2C(=O)NC(=S)NNC(=O)c2ccncc2)cc1,i,i,i,89,i,i
Cc1nn(-c2ccc(C(=O)NCC(c3ccco3)N3CCCC3)cc2)c(C)c1Cl (stereo not drawn),i,nt,nt,nt,i,nt
CCN1CCN(c2cc(C)c3cc(NC(=O)CCC(=O)Nc4ccc(OC)c(OC)c4)ccc3n2)CC1,i,i,i,i,i,i
Cc1ccc(C)c(-c2nn(-c3cc(N4CCN(CCO)CC4)ccc3[N+](=O)[O-])c(=O)c3ccccc23)c1,i,60.8,nt,i,i,i
COc1ccc([C@@]23Oc4cc(OC)cc(OC)c4[C@]2(O)[C@H](O)[C@H](C(=O)N(C)C)[C@H]3c2ccccc2)cc1,nt,nt,nt,nt,i,nt
O=C(Nc1ccc(Cl)cc1)Nc1nc(-c2ccccc2O)cs1,109,i,i,61,i,i
CC(C)C[C@H](NC(=O)c1nc[nH]c1C(=O)NC1CCN(C(=O)OC(C)(C)C)CC1)C(=O)OCc1ccccc1,i,i,i,72.6,i,i
CC1(C)C(=O)Nc2ccccc2N1C(=O)COC(=O)c1ccc(NC(N)=O)cc1,nt,nt,nt,nt,i,nt
Cc1noc(C)c1NC(=O)N(C)C[C@H]1Oc2ccc(NC(=O)C3CC3)cc2C(=O)N([C@H](C)CO)C[C@@H]1C,i,nt,i,nt,i,nt
CC[C@@]1(C(=O)OC)N[C@H](CN(C)S(=O)(=O)c2ccc(F)cc2)[C@@H]2C(=O)N(C)C(=O)[C@@H]21,nt,nt,nt,nt,i,nt
COc1ccccc1CNc1ccc(CNc2ncn[nH]2)cc1,i,i,i,i,i,i
CCOC(=O)C1CCCN(Cc2ccc(OC)cc2OC)C1 (stereo not drawn),i,i,i,i,i,i
CNC(=O)C(=O)NCC1OCCN1S(=O)(=O)c1ccc([N+](=O)[O-])cc1 (stereo not drawn),nt,i,i,i,i,i
COc1ccc2nc(C)cc(SCC(=O)N/N=C/c3ccccc3)c2c1,i,i,i,i,i,i
CCn1c(C)nc2cc(C(=O)N/N=C/c3ccccc3)ccc21,i,i,i,i,i,i
CCOc1cc(/C=C2\C(=O)N(c3nc(-c4ccc(Br)cc4)cs3)N=C2c2ccccc2)ccc1O,nt,i,99.1,72.6,i,i
Cc1ccc(OCCN2CCN(CC(O)Cn3c4ccccc4c4ccccc43)CC2)cc1 (stereo not drawn),i,i,90,i,nt,i
N#CC1C(=O)NC(=O)C(C#N)C12CCCC(C(F)(F)F)C2 (stereo not drawn),nt,nt,nt,nt,i,nt
Cc1cc(-c2ccc(C)c(S(=O)(=O)N3CCN(c4ccccn4)CC3)c2)on1,i,i,i,i,i,i
Cc1nc(N)nc(N)c1/C=C/C(C)(C)c1ccc(Cl)cc1,nt,60,nt,97,i,i
Cc1cccc(C(=O)NC(=S)NNC(=O)c2ccc(Cl)cc2)c1,i,i,i,105,i,i
